No end group written: not given here. *: point of attachment. Dansyl = CN(C)c1cccc2c(S(=O)(=O)*)cccc12; Me3 = trimethyl-lysine, K(Me3)
Experiments:
[1] = target: truncated version of Eed (residues 77 to 441), ΔEed (UniProt O75530); test: other fluorescence titration
ΔEed = ΔEed (Homo sapiens, UniProt O75530, M370T); test: crystal structure of ΔEed with ligand; format: binding; conditions: crystallisation additive 0.6–0.7 M NDSB-195, 4.0–4.1 M formate
In short: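 ΔEed carrying Met-370Thr was purified by size exclusion (50 mM Tris-HCl pH 8.7, 150 mM NaCl, 3 mM TCEP) and held at 1.5 mg/ml with peptide at 7-fold molar excess, 15 mM TCEP. Hanging-drop vapour diffusion was run at 18 °C, mixing equal volumes with 3.7–3.9 M formate. Apo ΔEed (2.5 mg/ml) used 4.0–4.1 M formate with 0.6–0.7 M NDSB-195.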

nucleosomes = test: pull-down, nucleosomes; format: binding; conditions: methylated or unmodified nucleosomes, not separated
In short: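 Reconstituted chromatin arrays (salt dialysis, agarose-column purified to remove free histone) at 2 ug were incubated with 2 ug protein or complex in 50mM Tris pH8.0, 50mM NaCl, 1 mM EDTA, 0.1% NP40 for 2 hours at 4°C. Capture was on NiNta beads for Eed or M2 beads for PRC2. After extensive washing, beads were eluted in SDS loading buffer and analysed by western blot.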

[2] = system: chromatin reconstituted with histones containing the different levels of H3K36 methylation; test: pull-down, H3K36 methylated chromatin; format: binding; conditions: NiNta pull-down, Fig. S8
In short: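 Chromatin arrays were built from recombinant histones carrying single chemically installed methyl-lysine analogs, assembled into octamers, formed by salt dialysis and cleared of free histone on an agarose column. 2 ug chromatin was incubated with 2 ug full-length His-tagged Eed in 50mM Tris pH8.0, 50mM NaCl, 1 mM EDTA, 0.1% NP40 for 2 hours at 4°C with NiNta beads. Beads were washed extensively, eluted in SDS loading buffer and analysed by western blot.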

[3] = system: chromatin trimethylated on H3K9; test: pull-down, chromatin trimethylated on H3K9; format: binding; conditions: 2 ug chromatin, 2 ug protein or complex, 2 hours at 4 C, western blot
In short: (§1)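 Recombinant histones were made in E. coli, assembled into octamers and formed into chromatin by salt dialysis, then purified on an agarose column. Chromatin (2 ug) was incubated with 2 ug Sf9-reconstituted PRC2-Ezh2 in 50 mM Tris pH 8.0, 50 mM NaCl, 1 mM EDTA, 0.1% NP40 with M2 beads for 2 h at 4 °C. Beads were washed, eluted in SDS loading buffer and analysed by western blot against a beads-only control.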

unmodified chromatin = test: pull-down, unmodified chromatin; format: binding; conditions: M2-Beads pull-down, 2 hours at 4 C, western blot
In short: as §1

[4] = target: truncated version of Eed (residues 77 to 441), ΔEed (UniProt O75530 78-441, Met-370Thr); test: other fluorescence titration

R26A of H3K27me3 peptide gave a fold reduction of binding against the H3K27me3 peptide [1] of 1.5 fold.

In the case of CC[N+](C)(C)CCCS(=O)(=O)[O-] [NDSB-195], the “electron density in central pocket of ΔEed” value (ΔEed) is reported as “able to build into the extra electron density”.

For “PRC2 Eed (Phe-97Ala): mutant PRC2 complex containing Eed (Phe-97Ala)”, the interaction with nucleosomes (nucleosomes) was “does not show binding to chromatin”.

With “PRC2 Eed (Tyr-365Ala): mutant PRC2 complex containing Eed (Tyr-365Ala)” the interaction with nucleosomes (nucleosomes) was “does not show binding to chromatin”.

Eed: full-length His-tagged Eed protein was tested, and the “interaction with H3K36 methylated chromatin” value [2] was “not able to interact” and the “interaction with chromatin trimethylated on H3K9” value [3] was “did bind”.

“ΔEed: truncated version of Eed (residues 77 to 441)” was tested, and the interaction with nucleosomes (nucleosomes) was “failed to interact with nucleosomes”.

In the case of “PRC2: PRC2 complex purified from insect cells co-infected with baculovirus expressing each of the subunits”, the “interaction with unmodified chromatin” value (unmodified chromatin) is reported as “displayed some binding” and the “interaction with chromatin trimethylated on H3K9” value [3] is reported as “bound significantly tighter”.

KKKARK(Me3)SAGAAK(Dansyl) (not fully specified; printed as KKKARK(Me3)SAGAAK-dansyl) [dansyl labelled peptide KKKARK(Me3)SAGAAK-dansyl]: binds [4].
